Experimental data collected from several papers.
Each line is one published result; the experiments were not run side by side.
GHSR: Growth hormone secretagogue receptor type 1 (GHSR, Homo sapiens, UniProt Q92847)
CASP3: Caspase-3 (CASP3, Homo sapiens, UniProt P42574)
USP51: Ubiquitin carboxyl-terminal hydrolase 51 (USP51, Homo sapiens, UniProt Q70EK9)

SMILES | target | assay | conditions | inhibition
O=C(Nc1cccnn1)N1CCN([C@@H]2CCOc3cc(C(F)(F)F)ccc32)CC1 | Angiotensin-converting enzyme (ACE, Homo sapiens, UniProt P12821) | enzyme activity, inhibitor | 20 µM | -7%
COCc1c(-c2cc3cc(C)cc(OC)c3s2)c2c(N)ncnn2c1CN1CCNC(=O)C1 | GHSR | ligand displacement, radioligand | 10 µM | 11%
C[C@H](C(=O)N[C@H]1COc2ccccc2[C@@H]1S(C)(=O)=O)c1ccc(F)cc1 | GHSR | cell-free assay | 10 µM | -1%
CC(C)N1CCC[C@H]1CNC(=O)c1cn(C2CCCC2)c(=O)c2c1c1ccccc1n2C | Sodium- and chloride-dependent GABA transporter 1 (Slc6a1, Rattus norvegicus, UniProt P23978) | ligand displacement, radioligand | 10 µM | -2%
N=C(N)c1ccc2cc(OC(=O)c3ccc(N=C(N)N)cc3)ccc2c1 | CASP3 | enzyme activity, inhibitor | 10 µM | 0%
O=c1cccc2n1C[C@@H]1CNC[C@H]2C1 | USP51 | enzyme activity, inhibitor | 5 µM | 0%
c1ccc(C(NCCNC(c2ccccc2)c2ccccc2)c2ccccc2)cc1 | GHSR | cell-free assay | 10 µM | 86%
C#Cc1n[nH]c2c(-c3cn(C(C)c4ccccn4)c(=O)[nH]c3=O)cc(F)cc12 (stereo not shown) | Serine/threonine-protein kinase Chk1 (CHEK1, Homo sapiens, UniProt O14757) | enzyme activity, inhibitor | 1 µM | 7%
CC[C@H]1[C@@H]2C[C@H]3[C@@H]4N(C)c5ccccc5[C@]45C[C@@H]([C@H]2[C@H]5O)N3[C@@H]1O | USP51 | enzyme activity, inhibitor | 5 µM | 26%
C#Cc1n[nH]c2c(-c3cn([C@@H](C)c4ccccc4)c(=O)[nH]c3=O)cc(F)cc12 | DNA-dependent protein kinase catalytic subunit (PRKDC, Homo sapiens, UniProt P78527) | enzyme activity, inhibitor | 0.1 µM | -1.6%
O=C1CCC[C@@H]2[C@H]3CCCN4CCC[C@H](CN12)[C@@H]34 | USP51 | enzyme activity, inhibitor | 5 µM | 0%
CC(=O)N[C@@H](CC(=O)O)C(=O)N[C@@H](CC(N)=O)C(=O)N[C@@H](CC(C)C)C(=O)N[C@H](C=O)CC(=O)O | CASP3 | enzyme activity, inhibitor | 0.1 µM | 80%
COC1=CC(=O)O[C@@H](/C=C/c2ccccc2)C1 | USP51 | enzyme activity, inhibitor | 5 µM | 40%
Cc1ncc(C)n2nc(/C=C/c3nc(N4CCCC4)cc(N4CCOCC4)n3)nc12 | Prostaglandin F2-alpha receptor (PTGFR, Homo sapiens, UniProt P43088) | ligand displacement | 10 µM | -9%
CC1=C2[C@H]3OC(=O)[C@@H](C)[C@@H]3CC[C@@]2(C)C=CC1=O | USP51 | enzyme activity, inhibitor | 5 µM | 28%
Cn1cc(-c2cccc(N3CCc4c(sc5c4CC(C)(C)C5)C3=O)c2CO)cc(Nc2ccncn2)c1=O | Calcium/calmodulin-dependent protein kinase type IV (CAMK4, Homo sapiens, UniProt Q16566) | enzyme activity, inhibitor | 1 µM | -5%
